Experimental data from ChEMBL document CHEMBL1123415, “Benzo[a]carbazole derivatives. Synthesis, estrogen receptor binding affinities, and mammary tumor inhibiting activity” (1986).
Values belong to the compound of their own block, whether it stands above or below them.

How the values were obtained:
[1] = target: T1, Estrogen receptor (Mus musculus) (UniProt O08537+P19785); test: Uterotrophic activity in mice as uterus dry weight (mg)/body weight (g) *100 at 0.2 ug; type: functional, tissue-based
T1 sequence (O08537 whole entry, looked up): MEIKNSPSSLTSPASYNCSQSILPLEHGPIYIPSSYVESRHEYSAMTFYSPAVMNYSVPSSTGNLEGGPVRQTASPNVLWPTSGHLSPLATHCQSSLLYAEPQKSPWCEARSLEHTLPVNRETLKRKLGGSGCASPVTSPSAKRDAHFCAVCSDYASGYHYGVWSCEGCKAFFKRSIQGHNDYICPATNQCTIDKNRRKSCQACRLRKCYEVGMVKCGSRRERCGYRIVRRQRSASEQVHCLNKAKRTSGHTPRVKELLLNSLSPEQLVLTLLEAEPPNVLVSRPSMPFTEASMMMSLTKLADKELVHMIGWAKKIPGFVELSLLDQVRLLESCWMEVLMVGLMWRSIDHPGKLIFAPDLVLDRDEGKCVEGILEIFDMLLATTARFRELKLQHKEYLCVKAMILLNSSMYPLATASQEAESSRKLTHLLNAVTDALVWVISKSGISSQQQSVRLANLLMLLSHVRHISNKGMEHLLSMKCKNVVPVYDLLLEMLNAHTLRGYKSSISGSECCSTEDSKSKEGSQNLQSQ
T1 sequence (P19785 whole entry, looked up): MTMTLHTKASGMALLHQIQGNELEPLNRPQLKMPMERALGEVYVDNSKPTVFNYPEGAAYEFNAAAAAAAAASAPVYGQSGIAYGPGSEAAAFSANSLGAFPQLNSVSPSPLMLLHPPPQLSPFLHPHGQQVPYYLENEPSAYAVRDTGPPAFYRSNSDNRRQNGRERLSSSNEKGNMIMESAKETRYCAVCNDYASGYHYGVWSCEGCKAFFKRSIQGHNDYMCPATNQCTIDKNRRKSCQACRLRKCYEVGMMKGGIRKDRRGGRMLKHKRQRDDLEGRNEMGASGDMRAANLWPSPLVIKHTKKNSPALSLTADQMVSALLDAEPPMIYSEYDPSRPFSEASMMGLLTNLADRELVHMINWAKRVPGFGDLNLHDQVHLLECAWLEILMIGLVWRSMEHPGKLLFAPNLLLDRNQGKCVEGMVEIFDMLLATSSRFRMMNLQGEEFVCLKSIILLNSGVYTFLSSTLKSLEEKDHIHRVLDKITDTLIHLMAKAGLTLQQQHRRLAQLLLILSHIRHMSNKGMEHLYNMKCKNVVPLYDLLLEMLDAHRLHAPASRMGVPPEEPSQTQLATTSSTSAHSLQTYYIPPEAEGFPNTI
In short: (§1)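 Immature 19-day-old female NMRI mice, 10 per group. Compound in olive oil injected sc on 3 consecutive days, dose per animal; vehicle-only controls, estrone as reference. Killed 24 h after last injection. Uteri fixed in Bouin solution, dried at 100 °C for 24 h. Value = uterine dry weight (mg)/body weight (g) ×100, mean of 10 animals ± SD.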

[2] = target: T1, Estrogen receptor (Mus musculus); test: Uterotrophic activity in mice as uterus dry weight (mg)/body weight (g) *100 at 1 ug; type: functional, tissue-based; in short: as §1
[3] = target: T1, Estrogen receptor (Mus musculus); test: Uterotrophic activity in mice as uterus dry weight (mg)/body weight (g) *100 at 25 ug; type: functional, tissue-based; in short: as §1
[4] = target: T1, Estrogen receptor (Mus musculus); test: Uterotrophic activity in mice as uterus dry weight (mg)/body weight (g) *100 at 5 ug; type: functional, tissue-based; in short: as §1
[5] = target: T1, Estrogen receptor (Mus musculus); test: Uterotrophic activity in mice as uterus dry weight (mg)/body weight (g) *100 at 125 ug; type: functional, tissue-based; in short: as §1
Rattus norvegicus [6] = organism: Rattus norvegicus; test: Change in DMBA-induced mammary tumor area in rats after 28 day therapy at 4 mg dose (experiment-1); type: functional
In short: (§2)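 Female Sprague–Dawley rats given a single 20 mg DMBA dose by gavage in 1 mL olive oil at 50 days old. Randomized once tumor area per animal exceeded 140 mm². Compound given sc in olive oil (1 mL/kg), dose per kg, once daily Monday–Thursday, double dose Friday. Tumor area from caliper measurement of two perpendicular axes, twice weekly. Significance by Wilcoxon–Mann–Whitney U test.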

Rattus norvegicus [7] = organism: Rattus norvegicus; test: Change in DMBA-induced mammary tumor area in rats after 28 day therapy at 1 mg dose (experiment-1); type: functional; in short: as §2
Rattus norvegicus [8] = organism: Rattus norvegicus; test: Complete remission of DMBA-induced mammary tumors in rats at 1 mg dose; type: functional; in short: as §2
Rattus norvegicus [9] = organism: Rattus norvegicus; test: Partial remission of DMBA-induced mammary tumors in rats at 1 mg dose; type: functional; in short: as §2
Rattus norvegicus [10] = organism: Rattus norvegicus; test: Complete remission of DMBA-induced mammary tumors in rats at 4 mg dose; type: functional; in short: as §2
Rattus norvegicus [11] = organism: Rattus norvegicus; test: Partial remission of DMBA-induced mammary tumors in rats at 4 mg dose; type: functional; in short: as §2
Rattus norvegicus [12] = organism: Rattus norvegicus; test: Percentage progressive DMBA-induced mammary tumors in rats at 1 mg dose (experiment-1); type: functional; in short: as §2
Rattus norvegicus [13] = organism: Rattus norvegicus; test: Percentage static unchanged DMBA-induced mammary tumors in rats at 1 mg dose (experiment-1); type: functional; in short: as §2
Rattus norvegicus [14] = organism: Rattus norvegicus; test: Percentage progressive DMBA-induced mammary tumors in rats at 4 mg dose (experiment-1); type: functional; in short: as §2
Rattus norvegicus [15] = organism: Rattus norvegicus; test: Percentage static unchanged DMBA-induced mammary tumors in rats at 4 mg dose (experiment-1); type: functional; in short: as §2
Rattus norvegicus [16] = organism: Rattus norvegicus; test: Final tumor number in DMBA-induced tumor bearing rats at 1 mg dose (experiment-1); type: functional; in short: as §2
Rattus norvegicus [17] = organism: Rattus norvegicus; test: Final tumor number in DMBA-induced tumor bearing rats at 4 mg dose (experiment-1); type: functional; in short: as §2
Rattus norvegicus [18] = organism: Rattus norvegicus; test: Initial tumor number in DMBA-induced tumor bearing rats at 1 mg dose (experiment-1); type: functional; in short: as §2
Rattus norvegicus [19] = organism: Rattus norvegicus; test: Initial tumor number in DMBA-induced tumor bearing rats at 4 mg dose (experiment-1); type: functional; in short: as §2
[20] = target: Estrogen receptor (Bos taurus) (UniProt Q9XSB5+P49884); test: Evaluated for relative binding affinity (RBA) for calf uterine estrogen receptor; type: protein assay
In short: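 Calf uterine cytosol (105000g supernatant; final protein 3 mg/mL) in Tris-EDTA-azide buffer pH 7.5. Incubated with 5 nM [³H]estradiol and competitor (10⁻⁹–10⁻⁴ M) for 18 h at 4 °C. Free ligand removed with dextran-coated charcoal, bound counted by scintillation. Nonspecific binding measured with 5 μM estradiol. RBA = estradiol/competitor molar ratio at 50% displacement ×100.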

MCF7 [21] = test: Inhibition of [3H]thymidine incorporation into hormone sensitive MCF-7 human breast cancer cells at 10e-5 M; type: functional
In short: (§3)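 MCF-7 cells kept two weeks in medium with 5% charcoal-treated calf serum, 37 °C, 5% CO₂. About 2×10⁴ cells per well; compound added next day in 0.1% ethanol, ethanol-only controls, medium changed on day 4. Cells counted on day 7 by Coulter counter; [³H]thymidine 1 μCi/well for 2 h. Mean of six dishes.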

MCF7 [22] = test: Inhibition of [3H]thymidine incorporation into hormone sensitive MCF-7 human breast cancer cells at 10e-6 M; type: functional; in short: as §3
MCF7 [23] = test: Reduction of cell number of hormone sensitive MCF-7 human breast cancer cells at 10e-5 M
MCF7 [24] = test: Reduction of cell number of hormone sensitive MCF-7 human breast cancer cells at 10e-6 M
Rattus norvegicus [25] = organism: Rattus norvegicus; test: (§4) Change in DMBA-induced mammary tumor area in rats after 28 day therapy at 4 mg dose (experiment-2); type: functional; in short: as §2
Rattus norvegicus [26] = organism: Rattus norvegicus; test: as §4; type: functional; in short: as §2; remark: listed apart in the source
Rattus norvegicus [27] = organism: Rattus norvegicus; test: Final tumor number in DMBA-induced tumor bearing rats at 4 mg dose (experiment-2); type: functional; in short: as §2
Rattus norvegicus [28] = organism: Rattus norvegicus; test: Initial tumor number in DMBA-induced tumor bearing rats at 4 mg dose (experiment-2); type: functional; in short: as §2
Rattus norvegicus [29] = organism: Rattus norvegicus; test: Change in DMBA-induced tumor area in rats after 28 day therapy at 1 mg dose (experiment-1); type: functional; in short: as §2

SMILES: CCn1c2c(c3cc(OC(C)=O)ccc31)CCc1cc(OC(C)=O)ccc1-2
Effect [1]: 15.3 | Effect [2]: 19.6 | Effect [3]: 23.6 | Effect [4]: 18.4 | Effect [5]: 25.4 | Change in tumor area (Rattus norvegicus [6]): 230% | Change in tumor area (Rattus norvegicus [7]): 179% | Effect (Rattus norvegicus [8]): 9% | Effect (Rattus norvegicus [9]): 7% | Effect (Rattus norvegicus [10]): 10% | Effect (Rattus norvegicus [11]): 6% | Effect (Rattus norvegicus [12]): 49% | Effect (Rattus norvegicus [13]): 35% | Effect (Rattus norvegicus [14]): 61% | Effect (Rattus norvegicus [15]): 23% | No. of new tumors (Rattus norvegicus [16]): 21 | No. of new tumors (Rattus norvegicus [17]): 24 | No. of tumors (Rattus norvegicus [18]): 22 | No. of tumors (Rattus norvegicus [19]): 24

SMILES: CCn1c2ccc(O)cc2c2ccc3cc(O)ccc3c21
relative binding affinity (RBA) [20]: 6.5 | Activity (MCF7 [21]): 1040 | Activity (MCF7 [22]): 26460 | cell number (MCF7 [23]): 5200 | cell number (MCF7 [24]): 24100

SMILES: CCn1c2cc(O)ccc2c2ccc3c(O)cccc3c21
relative binding affinity (RBA) [20]: 0.65

SMILES: CCn1c2c(c3cc(O)ccc31)CCc1ccccc1-2
relative binding affinity (RBA) [20]: 0.06

SMILES: CCn1c2ccccc2c2ccc3cc(O)ccc3c21
relative binding affinity (RBA) [20]: 0.33

SMILES: CCn1c2cc(O)ccc2c2ccc3cc(O)ccc3c21
relative binding affinity (RBA) [20]: 20

SMILES: CCn1c2c(c3ccccc31)CCc1cc(O)ccc1-2
relative binding affinity (RBA) [20]: 1.8

SMILES: CCn1c2ccc(OC(C)=O)cc2c2ccc3cc(OC(C)=O)ccc3c21
Effect [1]: 12 | Effect [2]: 13.7 | Effect [3]: 15.1 | Effect [4]: 14.4 | Effect [5]: 18.1 | Effect (Rattus norvegicus [8]): 3% | Effect (Rattus norvegicus [9]): 8% | Effect (Rattus norvegicus [10]): 6% | Effect (Rattus norvegicus [11]): 10% | Change of tumor area (Rattus norvegicus [25]): 561% | Change of tumor area (Rattus norvegicus [26]): 111% | Effect (Rattus norvegicus [12]): 70% | Effect (Rattus norvegicus [13]): 19% | Effect (Rattus norvegicus [14]): 59% | Effect (Rattus norvegicus [15]): 25% | No. of new tumors (Rattus norvegicus [16]): 41 | No. of new tumors (Rattus norvegicus [27]): 45 | No. of tumors (Rattus norvegicus [18]): 22 | No. of tumors (Rattus norvegicus [28]): 23 | Median (Rattus norvegicus [29]): 493% | Range (Rattus norvegicus [29]): -29%

SMILES: Cn1c2cc(O)ccc2c2ccc3cc(O)ccc3c21
relative binding affinity (RBA) [20]: 9.5

SMILES: Cn1c2c(c3ccc(O)cc31)CCc1cc(O)ccc1-2
relative binding affinity (RBA) [20]: 9.6

Results, then the compound that gave them:

relative binding affinity (RBA) [20]: 13
SMILES: CCCn1c2cc(O)ccc2c2ccc3cc(O)ccc3c21

relative binding affinity (RBA) [20]: 0.8
SMILES: CCn1c2c(c3ccc(O)cc31)CCc1ccccc1-2

relative binding affinity (RBA) [20]: 0.01
SMILES: CCn1c2cc(O)ccc2c2ccc3ccccc3c21

relative binding affinity (RBA) [20]: 1.3
SMILES: CCn1c2c(c3ccc(O)cc31)CCc1c(O)cccc1-2

relative binding affinity (RBA) [20]: 0.08
SMILES: CCn1c2ccc(O)cc2c2ccc3ccc(O)cc3c21
